Data taken from ChEMBL document CHEMBL1150246, “Synthesis and activity of tetrapeptidic HTLV-I protease inhibitors possessing different P3-cap moieties” (Bioorg Med Chem, 2008).
Starred links: 1 amine or outer side, 2 acyl side, 3 side chain; linkers in the order of their positions; H or OH if unused. Non-standard residues stand in square brackets, D forms with d. Residues, ends and D or L forms follow the SMILES beside them. X1 = O=C([C@@H](O)[C@H](Cc1ccccc1)N[*:1])[*:2]

Experiments:
Protease = target: T1, Protease (Human T-lymphotropic virus 1, UniProt Q82323); experiment: Inhibition of HTLV1 protease1; set-up: species or system Human T-cell leukemia virus type I
T1 sequence (Q82323 whole entry): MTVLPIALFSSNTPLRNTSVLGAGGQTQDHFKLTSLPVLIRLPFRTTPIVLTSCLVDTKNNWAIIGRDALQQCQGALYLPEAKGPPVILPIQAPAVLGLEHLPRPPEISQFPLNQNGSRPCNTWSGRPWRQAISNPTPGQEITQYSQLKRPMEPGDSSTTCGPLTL
In short: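 HTLV-I protease L40I mutant, which blocks autolysis and improves stability. Inhibition reported as IC50 with SEM in nM. Remaining assay steps follow an earlier published procedure.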

[1] = tested on: Human immunodeficiency virus; experiment: Inhibition of HIV protease at 50 nM

| SMILES | IC50 (Protease) [nM] | inhibition [1] [%] |
| --- | --- | --- |
| CC(C)CNC(=O)[C@H]1N(C(=O)[C@@H](O)[C@H](Cc2ccccc2)NC(=O)[C@@H](NC(=O)[C@@H](NC(=O)C2CCCCC2)c2ccccc2)C(C)(C)C)CSC1(C)C | 98.2 | > 99 |
| CSCC[C@H](NC(=O)[C@@H](NC(=O)[C@@H]1CCCN1C(=O)[C@@H](O)[C@H](Cc1ccccc1)NC(=O)[C@@H](NC(=O)[C@H](CCC(N)=O)NC(=O)[C@@H]1CCCN1)C(C)C)C(C)C)C(=O)N[C@@H](Cc1cnc[nH]1)C(=O)O (H-PQV[X1]PVMH-OH) | 159 |  |
| CCC(=O)N[C@H](C(=O)N[C@H](C(=O)N[C@@H](Cc1ccccc1)[C@H](O)C(=O)N1CSC(C)(C)[C@H]1C(=O)NCC(C)C)C(C)(C)C)c1ccccc1 | 105 | > 99 |
| CC(C)CNC(=O)[C@H]1N(C(=O)[C@@H](O)[C@H](Cc2ccccc2)NC(=O)[C@@H](NC(=O)[C@@H](NC(=O)C(C)(C)C)c2ccccc2)C(C)(C)C)CSC1(C)C | 82.8 | > 99 |
| CC(C)CNC(=O)[C@H]1N(C(=O)[C@@H](O)[C@H](Cc2ccccc2)NC(=O)[C@@H](NC(=O)[C@@H](NC(=O)CCc2ccccc2)c2ccccc2)C(C)(C)C)CSC1(C)C | 105 | > 99 |
| CC(C)CNC(=O)[C@H]1N(C(=O)[C@@H](O)[C@H](Cc2ccccc2)NC(=O)[C@@H](NC(=O)[C@@H](NC(=O)CC(C)(C)C)c2ccccc2)C(C)(C)C)CSC1(C)C | 83.3 | > 99 |
| CC(C)CCC(=O)N[C@H](C(=O)N[C@H](C(=O)N[C@@H](Cc1ccccc1)[C@H](O)C(=O)N1CSC(C)(C)[C@H]1C(=O)NCC(C)C)C(C)(C)C)c1ccccc1 | 96.5 | > 99 |
| CCCC(=O)N[C@H](C(=O)N[C@H](C(=O)N[C@@H](Cc1ccccc1)[C@H](O)C(=O)N1CSC(C)(C)[C@H]1C(=O)NCC(C)C)C(C)(C)C)c1ccccc1 | 104 | > 99 |
| CCC(C)CC(=O)N[C@H](C(=O)N[C@H](C(=O)N[C@@H](Cc1ccccc1)[C@H](O)C(=O)N1CSC(C)(C)[C@H]1C(=O)NCC(C)C)C(C)(C)C)c1ccccc1 (stereo not given in full) | 88.2 | > 99 |
| CC(C)CNC(=O)[C@H]1N(C(=O)[C@@H](O)[C@H](Cc2ccccc2)NC(=O)[C@@H](NC(=O)[C@@H](NC(=O)c2ccccc2)c2ccccc2)C(C)(C)C)CSC1(C)C | 79.2 | > 99 |
| CC(C)CNC(=O)[C@H]1N(C(=O)[C@@H](O)[C@H](Cc2ccccc2)NC(=O)[C@@H](NC(=O)[C@@H](NC(=O)C(C)C)c2ccccc2)C(C)(C)C)CSC1(C)C | 93.5 | > 99 |
| CC(C)CNC(=O)[C@H]1N(C(=O)[C@@H](O)[C@H](Cc2ccccc2)NC(=O)[C@@H](NC(=O)[C@@H](N)c2ccccc2)C(C)(C)C)CSC1(C)C | 332 | > 99 |
| CCCCC(=O)N[C@H](C(=O)N[C@H](C(=O)N[C@@H](Cc1ccccc1)[C@H](O)C(=O)N1CSC(C)(C)[C@H]1C(=O)NCC(C)C)C(C)(C)C)c1ccccc1 | 92 | > 99 |
| CC(=O)N[C@H](C(=O)N[C@H](C(=O)N[C@@H](Cc1ccccc1)[C@H](O)C(=O)N1CSC(C)(C)[C@H]1C(=O)NCC(C)C)C(C)(C)C)c1ccccc1 | 107 | > 99 |
| CC(C)CNC(=O)[C@H]1N(C(=O)[C@@H](O)[C@H](Cc2ccccc2)NC(=O)[C@@H](NC(=O)[C@@H](NC(=O)CC(C)C)c2ccccc2)C(C)(C)C)CSC1(C)C | 102 | > 99 |
| CC(C)CNC(=O)[C@H]1N(C(=O)[C@@H](O)[C@H](Cc2ccccc2)NC(=O)[C@@H](NC(=O)[C@@H](NC(=O)C2CC2)c2ccccc2)C(C)(C)C)CSC1(C)C | 96.9 | > 99 |
| CCCC(C)C(=O)N[C@H](C(=O)N[C@H](C(=O)N[C@@H](Cc1ccccc1)[C@H](O)C(=O)N1CSC(C)(C)[C@H]1C(=O)NCC(C)C)C(C)(C)C)c1ccccc1 (stereo not given in full) | 84.2 | > 99 |
| CCC(C)(C)C(=O)N[C@H](C(=O)N[C@H](C(=O)N[C@@H](Cc1ccccc1)[C@H](O)C(=O)N1CSC(C)(C)[C@H]1C(=O)NCC(C)C)C(C)(C)C)c1ccccc1 | 80.4 | > 99 |
